The values that follow come from ChEMBL document CHEMBL4219244, “Blocking Alcoholic Steatosis in Mice with a Peripherally Restricted Purine Antagonist of the Type 1 Cannabinoid Receptor” (J Med Chem, 2018).

Series [1] addresses Cannabinoid receptor 2 (Homo sapiens, UniProt P34972). The series can be described thus: Displacement of [3H]CP55940 from human CB2 expressed in CHOK1 cell membranes. (In general: Displacement assays read how much labelled ligand stays bound in the presence of the test substance.)
Series [2] is described as follows: Aqueous kinetic solubility of the compound in 10 mM phosphate buffer at pH 1.6 after 90 mins by LC/MS analysis. Format: physicochemical. Conditions: read-out: Kinetic_solubility. In outline:
(§1)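 10 mM DMSO stocks diluted into 10 mM phosphate buffer (final DMSO 1%), shaken 90 min at room temperature, filtered through 0.4 μm plates. Filtrate concentration quantified by LC/MS against a six-point standard curve. Mean of three determinations.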

The nature of series [3]: Aqueous kinetic solubility of the compound in 10 mM phosphate buffer at pH 7.4 after 90 mins by LC/MS analysis. Conditions: read-out: Kinetic_solubility. Type of series: physicochemical. In a few lines:
as §1

A short description of series [4]: Drug uptake in C57BL/6 mouse brain at 1.25 mg/kg, po bid administered via gavage treated for 7 days measured at 0.5 to 24 hrs post last dose. Conditions: in vivo. Format: ADME, organism-based.
Series [5] concerns Mus musculus. The series can be described thus: Anti-hepatic steatosis activity in alcohol-induced hepatic steatosis C57BL/6 mouse model assessed as reduction in hepatic lipid accumulation at 1.25 mg/kg, po bid administered via gavage treated for 2 weeks by oil red o-staining based histopathological assay. Format: functional, organism-based. In a few lines:
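Female C57BL6 mice on Lieber-DeCarli liquid diet; ethanol raised progressively 1 to 5% (v/v) over 15 days, then 4 further weeks; pair-fed controls on control diet. Drug suspended in 0.5% sodium carboxymethylcellulose, 1% NMP, 0.3% Tween 80, given 1.25 mg/kg twice daily by gavage for last 2 weeks. Liver sections (10 μm, OCT) stained with Oil Red O; droplets counted in six grids per image; n = 6 per group; ANOVA.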

The test system of series [6] is Mus musculus. The series can be described thus: Suppression of CP55940-induced hypothermia in C57BL/6 mouse assessed as reduction in body temperature at 10 mg/kg, po administered via gavage pretreated for 30 mins followed by CP55940 addition measured at regular interval up to 4 hrs. Conditions: in vivo. Type of series: ADME, organism-based. In a few lines:
(§2)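 Female C57BL6 mice, acclimated 2 weeks, given test agent or vehicle by oral gavage; after 30 min, CP55940 0.56 mg/kg ip in corn oil. Rectal temperature recorded at regular intervals up to 4 h. Six animals per group; means and standard deviations; two-way ANOVA versus vehicle.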

Series [7] is described as follows: Drug uptake in alcohol-induced hepatic steatosis C57BL/6 mouse model brain at 1.25 mg/kg, po bid administered via gavage treated for 2 weeks measured at 16 hrs post last dose by LC-MS method. Format: ADME, organism-based. Conditions: in vivo.
Series [8] addresses Cannabinoid receptor 1 (Homo sapiens, UniProt P21554). In words: Displacement of [3H]CP55940 from human CB1 expressed in CHOK1 cell membranes.
The species entered for series [9] is Homo sapiens. In words: Selectivity ratio of Ki for human CB2 to Ki for human CB1. In outline:
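Displacement of [3H]CP55940 binding to membranes from CHO cells overexpressing human CB1 or human CB2. Ki was determined at each receptor, and the ratio was taken as Ki(hCB2)/Ki(hCB1). Values are averages of three to six measurements.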

The test system of series [10] is Mus musculus. The series can be described thus: Suppression of CP55940-induced hypothermia in C57BL/6 mouse assessed as reduction in body temperature at 30 mg/kg, po administered via gavage pretreated for 30 mins followed by CP55940 addition measured at regular interval up to 4 hrs. To be noted: in vivo. Type of series: ADME, organism-based. In outline:
as §2

A short description of series [11]: Drug uptake in C57BL/6 mouse brain at 5 mg/kg, po after 0.6 to 24 hrs by LC-MS method. Conditions: in vivo. Type of series: ADME, organism-based.

The structures appear in SMILES notation. Activity calls are given as the source filed them. The calls are words filed in the database; no cut-off is given here.

Chain of Cannabinoid receptor 1 (P21554 whole entry): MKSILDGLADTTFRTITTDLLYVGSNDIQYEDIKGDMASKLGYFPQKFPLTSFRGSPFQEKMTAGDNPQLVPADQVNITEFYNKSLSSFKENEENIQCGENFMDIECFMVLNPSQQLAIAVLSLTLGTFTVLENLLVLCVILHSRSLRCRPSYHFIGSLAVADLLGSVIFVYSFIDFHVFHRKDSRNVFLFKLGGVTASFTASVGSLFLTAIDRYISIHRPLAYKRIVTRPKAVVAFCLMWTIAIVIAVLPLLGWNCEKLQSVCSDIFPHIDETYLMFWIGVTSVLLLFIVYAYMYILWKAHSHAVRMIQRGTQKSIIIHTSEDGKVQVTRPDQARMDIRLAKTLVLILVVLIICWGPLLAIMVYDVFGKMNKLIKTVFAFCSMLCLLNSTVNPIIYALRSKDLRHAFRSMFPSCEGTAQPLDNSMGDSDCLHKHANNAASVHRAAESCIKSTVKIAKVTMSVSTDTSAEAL
Chain of Cannabinoid receptor 2 (P34972 whole entry): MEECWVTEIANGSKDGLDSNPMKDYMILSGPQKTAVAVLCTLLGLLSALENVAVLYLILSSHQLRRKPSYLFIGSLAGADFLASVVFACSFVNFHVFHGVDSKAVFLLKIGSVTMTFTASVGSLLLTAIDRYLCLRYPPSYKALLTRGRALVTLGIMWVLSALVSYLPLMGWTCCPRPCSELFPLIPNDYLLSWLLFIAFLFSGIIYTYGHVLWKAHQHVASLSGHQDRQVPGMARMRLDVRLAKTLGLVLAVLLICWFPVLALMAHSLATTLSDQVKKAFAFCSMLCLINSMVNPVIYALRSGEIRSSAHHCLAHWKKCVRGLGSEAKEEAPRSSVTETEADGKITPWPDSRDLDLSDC

A word on the Ki: it is a measure of affinity in units of concentration, obtained from inhibition or displacement. In turn, `Clc1ccc(-n2c(-c3ccccc3Cl)nc3c(N4CCN(c5ccccc5)CC4)ncnc32)cc1` showed a Ki in [1] of over 10000 nM.
On to `Clc1ccc(-n2c(-c3ccccc3Cl)nc3c(N4CCN(Cc5ccccc5Cl)CC4)ncnc32)cc1`, for which the solubility kinetic at […] in series [2] was over 200 µM; in series [3], under 0.4 µM. Further, the Drug uptake result in series [4] and in series [7] was “Not Active” throughout. In addition, the outcome in [5] was Active. The Activity result in series [6] is “Non-Toxic”.
Regarding `N#Cc1ccc(N2CCN(c3ncnc4c3nc(-c3ccccc3Cl)n4-c3ccc(Cl)cc3)CC2)cc1`, the Ki in series [1] is over 10000 nM.
Regarding `Clc1ccc(-n2c(-c3ccccc3Cl)nc3c(N4CCN(CCc5ccncc5)CC4)ncnc32)cc1`, the Ki in [8] worked out at 12 nM; in [1], 630 nM. Also, the Ratio Ki in series [9] amounted to 52.
In turn, `Clc1ccc(CN2CCN(c3ncnc4c3nc(-c3ccccc3Cl)n4-c3ccc(Cl)cc3)CC2)cc1` had an inhibitory constant (Ki) in [1] of over 10000 nM.
With `Oc1cccc(N2CCN(c3ncnc4c3nc(-c3ccccc3Cl)n4-c3ccc(Cl)cc3)CC2)c1`, the Ki was 25 nM in [8] and over 10000 nM in [1].
Turning to `COc1ccc(N2CCN(c3ncnc4c3nc(-c3ccccc3Cl)n4-c3ccc(Cl)cc3)CC2)cc1`, in [1], the inhibition constant (Ki) is over 10000 nM.
Consider `Cc1ccc(CN2CCN(c3ncnc4c3nc(-c3ccccc3Cl)n4-c3ccc(Cl)cc3)CC2)cc1`, for which the Ki in series [1] is over 10000 nM.
Consider `N#Cc1ccccc1N1CCN(c2ncnc3c2nc(-c2ccccc2Cl)n3-c2ccc(Cl)cc2)CC1`, for which the Ki in series [1] is over 10000 nM.
Take `CCNC1(C(N)=O)CCN(c2ncnc3c2nc(-c2ccccc2Cl)n3-c2ccc(Cl)cc2)CC1` [OTENABANT]: the Activity entry in [10] is given as “Toxic”.
On to `FC(F)(F)Oc1ccccc1CN1CCN(c2ncnc3c2nc(-c2ccccc2Cl)n3-c2ccc(Cl)cc2)CC1`, for which, in series [1], the inhibition constant Ki was over 10000 nM.
The same measure, in the same setting: then `Cc1ccccc1CN1CCN(c2ncnc3c2nc(-c2ccccc2Cl)n3-c2ccc(Cl)cc2)CC1`, with 4600 nM.
Turning to `N#CC(c1ccccc1)N1CCN(c2ncnc3c2nc(-c2ccccc2Cl)n3-c2ccc(Cl)cc2)CC1` (stereo not given), the inhibition constant Ki in series [8] is 7 nM; in series [1] it was 460 nM. Also, the Ratio Ki in series [9] was found to be 66.
Regarding `Cc1c(C(=O)NN2CCCCC2)nn(-c2ccc(Cl)cc2Cl)c1-c1ccc(Cl)cc1` [RIMONABANT], the Drug uptake result in series [11] is given as “Active”.
Turning to `COc1ccc(CN2CCN(c3ncnc4c3nc(-c3ccccc3Cl)n4-c3ccc(Cl)cc3)CC2)cc1`, the Ki in [1] is over 10000 nM.
Regarding `Clc1ccc(-n2c(-c3ccccc3Cl)nc3c(N4CCN(Cc5ccccc5)CC4)ncnc32)cc1`, the inhibitory constant (Ki) in series [8] was 4 nM; in series [1], 430 nM. Moreover, the Ratio Ki in series [9] was 110.
On to `COc1ccccc1N1CCN(c2ncnc3c2nc(-c2ccccc2Cl)n3-c2ccc(Cl)cc2)CC1`, for which the Ki in series [8] is 2 nM; in series [1], 5000 nM.
